Reference: ChEMBL document CHEMBL5046217, “Discovery of New Imidazo[2,1-b]thiazole Derivatives as Potent Pan-RAF Inhibitors with Promising In Vitro and In Vivo Anti-melanoma Activity” (J Med Chem, 2021)

Assays:
[1] = biological target: Serine/threonine-protein kinase B-raf (Homo sapiens, UniProt P15056); assay: Inhibition of human wild type BRAF using myelin basic protein as substrate in presence of [gamma-33P]ATP incubated for 40 mins by scintillation counting method
Summary of the method: (§1)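 Radiometric kinase assay run at Reaction Biology. Kinase (5−10 mU) in 25 mM Tris pH 7.5, 0.02 mM EGTA, 10 mM magnesium acetate with 0.66 mg/mL myelin basic protein and [γ-33P]ATP at 1 μM ATP. Reaction started with Mg-ATP and run 40 min at room temperature, then stopped with 3% phosphoric acid. Spotted on P30 filtermat, washed, scintillation counted.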

[2] = biological target: Serine/threonine-protein kinase B-raf (Homo sapiens, UniProt P15056, V600E); assay: Inhibition of human BRAF V600E mutant using myelin basic protein as substrate in presence of [gamma-33P]ATP incubated for 40 mins by scintillation counting method; summary of the method: as §1
Serine/threonine-protein kinase B-raf (Homo sapiens, UniProt P15056, V600E), sequence (P15056 2-766 V600E limits assumed): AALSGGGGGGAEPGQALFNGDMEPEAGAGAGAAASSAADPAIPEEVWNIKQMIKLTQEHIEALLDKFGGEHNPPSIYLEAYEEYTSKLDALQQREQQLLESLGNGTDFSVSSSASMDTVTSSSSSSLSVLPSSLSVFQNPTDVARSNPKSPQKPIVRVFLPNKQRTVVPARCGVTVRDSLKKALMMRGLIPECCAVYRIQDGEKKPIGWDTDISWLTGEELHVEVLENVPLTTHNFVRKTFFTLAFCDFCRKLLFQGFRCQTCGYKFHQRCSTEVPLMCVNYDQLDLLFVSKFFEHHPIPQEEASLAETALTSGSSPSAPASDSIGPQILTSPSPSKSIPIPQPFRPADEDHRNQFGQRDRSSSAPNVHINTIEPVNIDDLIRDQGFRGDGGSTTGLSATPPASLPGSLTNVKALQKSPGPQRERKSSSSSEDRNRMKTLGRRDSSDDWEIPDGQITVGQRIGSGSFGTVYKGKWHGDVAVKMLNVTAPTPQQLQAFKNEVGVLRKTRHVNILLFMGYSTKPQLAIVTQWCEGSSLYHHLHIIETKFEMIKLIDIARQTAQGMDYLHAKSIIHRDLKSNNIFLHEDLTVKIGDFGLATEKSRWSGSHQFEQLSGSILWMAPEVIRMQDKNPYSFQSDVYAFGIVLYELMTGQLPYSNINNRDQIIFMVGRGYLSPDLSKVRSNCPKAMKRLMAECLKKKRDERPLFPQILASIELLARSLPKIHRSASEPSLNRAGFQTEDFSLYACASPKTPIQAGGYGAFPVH

[3] = biological target: RAF proto-oncogene serine/threonine-protein kinase (Homo sapiens, UniProt P04049); assay: Inhibition of human wild type CRAF using myelin basic protein as substrate in presence of [gamma-33P]ATP incubated for 40 mins by scintillation counting method
RAF proto-oncogene serine/threonine-protein kinase, sequence (P04049 whole entry): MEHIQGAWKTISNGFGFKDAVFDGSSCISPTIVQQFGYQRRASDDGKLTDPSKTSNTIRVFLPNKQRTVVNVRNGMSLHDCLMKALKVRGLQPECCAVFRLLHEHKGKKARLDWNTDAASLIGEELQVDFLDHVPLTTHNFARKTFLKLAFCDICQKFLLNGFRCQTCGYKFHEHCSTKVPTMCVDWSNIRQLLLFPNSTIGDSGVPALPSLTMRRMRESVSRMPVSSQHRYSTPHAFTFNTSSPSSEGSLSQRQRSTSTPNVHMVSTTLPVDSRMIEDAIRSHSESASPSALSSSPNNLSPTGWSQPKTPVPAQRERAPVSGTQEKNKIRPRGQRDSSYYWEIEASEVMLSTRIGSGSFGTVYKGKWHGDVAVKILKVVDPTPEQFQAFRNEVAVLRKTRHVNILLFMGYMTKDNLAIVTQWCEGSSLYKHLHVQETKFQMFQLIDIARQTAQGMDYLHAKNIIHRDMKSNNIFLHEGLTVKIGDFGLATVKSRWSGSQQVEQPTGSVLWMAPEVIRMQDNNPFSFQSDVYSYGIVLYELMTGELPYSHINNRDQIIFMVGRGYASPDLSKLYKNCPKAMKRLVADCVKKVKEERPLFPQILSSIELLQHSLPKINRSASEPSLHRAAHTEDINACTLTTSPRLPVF

[4] = biological target: Mitogen-activated protein kinase 8 (Homo sapiens, UniProt P45983); assay: Inhibition of MAPK8 (unknown origin) incubated for 1 hr by qPCR analysis
Mitogen-activated protein kinase 8, sequence (P45983 whole entry): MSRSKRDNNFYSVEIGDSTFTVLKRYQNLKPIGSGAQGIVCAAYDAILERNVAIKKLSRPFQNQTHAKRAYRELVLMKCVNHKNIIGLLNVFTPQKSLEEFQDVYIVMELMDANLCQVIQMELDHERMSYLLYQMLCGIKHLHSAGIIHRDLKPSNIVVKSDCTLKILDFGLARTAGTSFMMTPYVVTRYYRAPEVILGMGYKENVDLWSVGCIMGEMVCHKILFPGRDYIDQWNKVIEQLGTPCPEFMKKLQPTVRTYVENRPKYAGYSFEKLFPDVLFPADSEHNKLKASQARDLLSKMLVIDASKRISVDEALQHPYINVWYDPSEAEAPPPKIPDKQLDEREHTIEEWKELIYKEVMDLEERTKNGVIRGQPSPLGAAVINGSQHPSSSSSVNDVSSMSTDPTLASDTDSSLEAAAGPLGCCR
Summary of the method: (§2)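 Competition binding assay. Kinases were either T7-phage-tagged (grown in an E. coli BL21-derived host) or expressed in HEK-293 cells and DNA-tagged. […] Bound kinase was eluted with non-biotinylated ligand and quantified by qPCR.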

[5] = biological target: T1, Receptor-type tyrosine-protein kinase FLT3 (Homo sapiens, UniProt P36888); assay: Inhibition of FLT3 (unknown origin) incubated for 1 hr by qPCR analysis; summary of the method: as §2
T1 sequence (P36888 whole entry): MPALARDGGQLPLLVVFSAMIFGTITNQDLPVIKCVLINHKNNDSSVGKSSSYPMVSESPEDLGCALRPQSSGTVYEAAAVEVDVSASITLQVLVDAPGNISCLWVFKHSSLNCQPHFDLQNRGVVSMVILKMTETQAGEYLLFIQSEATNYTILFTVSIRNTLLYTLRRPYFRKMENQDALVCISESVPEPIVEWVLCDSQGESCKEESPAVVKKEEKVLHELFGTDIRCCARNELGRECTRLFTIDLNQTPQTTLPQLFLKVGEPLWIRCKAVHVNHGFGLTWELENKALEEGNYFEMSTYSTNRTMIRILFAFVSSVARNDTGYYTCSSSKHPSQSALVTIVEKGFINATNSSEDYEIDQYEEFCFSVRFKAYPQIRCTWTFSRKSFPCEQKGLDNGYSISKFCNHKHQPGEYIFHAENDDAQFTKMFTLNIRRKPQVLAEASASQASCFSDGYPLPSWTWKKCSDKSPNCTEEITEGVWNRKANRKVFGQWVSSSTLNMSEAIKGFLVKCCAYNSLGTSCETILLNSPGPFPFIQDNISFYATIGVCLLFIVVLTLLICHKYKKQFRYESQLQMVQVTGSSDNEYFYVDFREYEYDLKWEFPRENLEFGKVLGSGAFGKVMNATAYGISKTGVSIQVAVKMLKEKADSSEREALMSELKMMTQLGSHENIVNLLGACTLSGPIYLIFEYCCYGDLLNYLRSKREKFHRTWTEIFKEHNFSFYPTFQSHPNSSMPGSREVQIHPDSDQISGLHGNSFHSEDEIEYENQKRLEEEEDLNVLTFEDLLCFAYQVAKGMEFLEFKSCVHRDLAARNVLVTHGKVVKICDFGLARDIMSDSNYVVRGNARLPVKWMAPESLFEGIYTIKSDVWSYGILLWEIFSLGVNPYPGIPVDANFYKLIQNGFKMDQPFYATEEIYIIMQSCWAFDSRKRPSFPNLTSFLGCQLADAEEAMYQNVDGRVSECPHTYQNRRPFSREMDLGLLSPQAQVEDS

[6] = biological target: Tyrosine-protein kinase ABL1 (Homo sapiens, UniProt P00519); assay: Inhibition of ABL1 (unknown origin) incubated for 1 hr by qPCR analysis
[7] = biological target: Mitogen-activated protein kinase kinase kinase 20 (Homo sapiens, UniProt Q9NYL2); assay: Inhibition of ZAK (unknown origin) incubated for 1 hr by qPCR analysis; summary of the method: as §2
[8] = biological target: Mitogen-activated protein kinase 11 (Homo sapiens, UniProt Q15759); assay: Inhibition of MAPK11 (unknown origin) incubated for 1 hr by qPCR analysis; summary of the method: as §2
Mitogen-activated protein kinase 11, sequence (Q15759 whole entry): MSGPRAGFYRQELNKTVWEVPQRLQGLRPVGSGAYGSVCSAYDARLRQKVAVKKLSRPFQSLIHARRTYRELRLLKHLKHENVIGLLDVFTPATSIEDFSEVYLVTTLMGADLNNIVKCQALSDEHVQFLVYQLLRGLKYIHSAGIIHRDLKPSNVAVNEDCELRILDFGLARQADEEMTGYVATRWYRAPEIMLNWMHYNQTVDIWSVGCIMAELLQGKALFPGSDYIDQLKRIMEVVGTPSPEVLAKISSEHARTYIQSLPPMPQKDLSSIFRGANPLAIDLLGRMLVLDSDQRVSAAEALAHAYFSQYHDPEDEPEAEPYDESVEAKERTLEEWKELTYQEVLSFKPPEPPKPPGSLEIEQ

[9] = biological target: Serine/threonine-protein kinase/endoribonuclease IRE1 (Homo sapiens, UniProt O75460); assay: Inhibition of ERN1 (unknown origin) incubated for 1 hr by qPCR analysis; summary of the method: as §2
Serine/threonine-protein kinase/endoribonuclease IRE1, sequence (O75460 whole entry): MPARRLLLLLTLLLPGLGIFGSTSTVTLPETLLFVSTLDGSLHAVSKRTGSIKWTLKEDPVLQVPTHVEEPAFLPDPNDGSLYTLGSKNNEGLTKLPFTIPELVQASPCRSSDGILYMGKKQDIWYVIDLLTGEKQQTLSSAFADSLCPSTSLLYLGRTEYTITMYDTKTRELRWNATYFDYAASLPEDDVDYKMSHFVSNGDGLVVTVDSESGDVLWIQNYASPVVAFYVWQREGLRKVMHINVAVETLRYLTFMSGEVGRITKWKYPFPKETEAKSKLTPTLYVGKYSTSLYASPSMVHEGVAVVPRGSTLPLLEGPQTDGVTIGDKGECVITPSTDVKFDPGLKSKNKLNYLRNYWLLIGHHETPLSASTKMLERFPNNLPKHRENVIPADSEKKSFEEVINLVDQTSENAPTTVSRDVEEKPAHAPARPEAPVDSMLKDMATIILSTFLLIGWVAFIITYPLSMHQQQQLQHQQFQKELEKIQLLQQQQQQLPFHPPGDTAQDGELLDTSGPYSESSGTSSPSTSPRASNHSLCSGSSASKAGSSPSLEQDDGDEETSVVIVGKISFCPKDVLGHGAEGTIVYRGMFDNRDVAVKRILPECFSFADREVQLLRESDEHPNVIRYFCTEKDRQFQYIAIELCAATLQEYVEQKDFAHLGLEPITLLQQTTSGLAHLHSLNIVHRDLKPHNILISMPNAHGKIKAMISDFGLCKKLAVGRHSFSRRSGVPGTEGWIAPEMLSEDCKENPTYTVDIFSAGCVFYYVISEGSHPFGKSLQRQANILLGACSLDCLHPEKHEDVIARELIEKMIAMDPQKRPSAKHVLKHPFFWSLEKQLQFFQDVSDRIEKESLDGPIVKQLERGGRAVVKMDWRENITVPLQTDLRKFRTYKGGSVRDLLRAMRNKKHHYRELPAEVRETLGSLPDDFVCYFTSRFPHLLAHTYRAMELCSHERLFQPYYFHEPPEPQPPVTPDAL

[10] = biological target: Mitogen-activated protein kinase 14 (Homo sapiens, UniProt Q16539); assay: Inhibition of MAPK14 (unknown origin) incubated for 1 hr by qPCR analysis; summary of the method: as §2
Mitogen-activated protein kinase 14, sequence (Q16539 whole entry): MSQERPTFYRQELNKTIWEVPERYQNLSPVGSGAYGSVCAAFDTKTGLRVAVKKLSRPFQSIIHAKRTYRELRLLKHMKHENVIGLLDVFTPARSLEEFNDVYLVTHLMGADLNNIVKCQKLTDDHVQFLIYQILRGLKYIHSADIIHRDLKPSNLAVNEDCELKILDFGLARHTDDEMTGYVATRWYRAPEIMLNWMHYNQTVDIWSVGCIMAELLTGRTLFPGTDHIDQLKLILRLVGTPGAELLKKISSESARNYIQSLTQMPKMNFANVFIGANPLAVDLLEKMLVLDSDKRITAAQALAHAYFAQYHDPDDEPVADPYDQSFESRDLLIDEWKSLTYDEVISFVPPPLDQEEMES

[11] = biological target: Homeodomain-interacting protein kinase 1 (Homo sapiens, UniProt Q86Z02); assay: Inhibition of HIPK1 (unknown origin) incubated for 1 hr by qPCR analysis; summary of the method: as §2

Serine/threonine-protein kinase B-raf (Homo sapiens, UniProt P15056), sequence (P15056 whole entry): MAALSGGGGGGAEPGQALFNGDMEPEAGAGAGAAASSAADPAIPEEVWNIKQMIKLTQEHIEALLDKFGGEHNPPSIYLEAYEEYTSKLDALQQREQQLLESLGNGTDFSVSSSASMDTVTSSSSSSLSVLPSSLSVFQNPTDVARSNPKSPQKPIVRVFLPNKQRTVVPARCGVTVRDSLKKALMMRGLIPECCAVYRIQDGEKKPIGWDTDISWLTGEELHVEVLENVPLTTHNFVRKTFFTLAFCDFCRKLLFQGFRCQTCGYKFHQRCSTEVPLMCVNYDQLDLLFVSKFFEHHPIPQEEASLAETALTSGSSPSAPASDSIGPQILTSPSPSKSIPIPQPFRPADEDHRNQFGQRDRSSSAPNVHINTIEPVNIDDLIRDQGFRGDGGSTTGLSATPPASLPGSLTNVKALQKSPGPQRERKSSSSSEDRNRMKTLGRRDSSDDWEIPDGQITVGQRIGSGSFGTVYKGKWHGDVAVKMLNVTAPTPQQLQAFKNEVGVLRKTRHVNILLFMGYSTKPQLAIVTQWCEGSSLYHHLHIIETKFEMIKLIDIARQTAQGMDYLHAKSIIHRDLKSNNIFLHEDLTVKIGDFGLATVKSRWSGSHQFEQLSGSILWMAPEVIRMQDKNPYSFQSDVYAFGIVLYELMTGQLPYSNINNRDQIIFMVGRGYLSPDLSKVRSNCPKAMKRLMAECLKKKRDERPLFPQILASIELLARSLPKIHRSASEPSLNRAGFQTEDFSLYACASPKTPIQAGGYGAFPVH

| SMILES | IC50 [1] [nM] | IC50 [2] [nM] | IC50 [3] [nM] | further results |
| --- | --- | --- | --- | --- |
| COc1cccc(-c2nc3sccn3c2-c2ccnc(NCCNS(=O)(=O)c3ccc(F)cc3)n2)c1 | 522 | 115 | 100 |  |
| Cc1ccc(S(=O)(=O)NCCNc2nccc(-c3c(-c4ccccc4)nc4sccn34)n2)cc1 | 623 | 89.3 | 251 |  |
| CC(C)(C)OC(=O)N1CCCN(CCNc2nccc(-c3c(-c4cccc(O)c4)nc4sccn34)n2)S1(=O)=O | 11.2 | 9.57 | 9.98 |  |
| COc1ccc(-c2nc3sccn3c2-c2ccnc(NCCNS(=O)(=O)c3cccc4ccccc34)n2)cc1 | 20800 | > 35000 | 28900 |  |
| COc1cccc(-c2nc3sccn3c2-c2ccnc(NCCN3CCN(C)S3(=O)=O)n2)c1 | 6.12 | 1.51 | 2.52 |  |
| COc1cccc(-c2nc3sccn3c2-c2ccnc(NCCN3CC(C)(C)NS3(=O)=O)n2)c1 | 13.7 | 8.65 | 5.63 |  |
| COc1ccc(-c2nc3sccn3c2-c2ccnc(NCCNS(=O)(=O)c3ccc(F)cc3)n2)cc1 | 9210 | 13200 | 32200 |  |
| COc1cccc(-c2nc3sccn3c2-c2ccnc(NCCNS(=O)(=O)c3ccc(C)cc3)n2)c1 | 987 | 177 | 163 |  |
| O=S(=O)(NCCNc1nccc(-c2c(-c3cccc(O)c3)nc3sccn23)n1)c1ccc(F)cc1 | 2.7 |  | 6 | IC50 [4]: 1350 nM; IC50 [5]: 1990 nM; IC50 [6]: 10400 nM; IC50 [7]: 7580 nM; IC50 [8]: 1210 nM; IC50 [9]: 9540 nM; IC50 [10]: 2010 nM; IC50 [11]: 5130 nM |
